From PubChem
Dyrk1A ADPGlo = blocks rat Dyrk1A kinase activity; inhibition, % at 12.5 µM; hit rate 0.43% among 310,000; ADP-Glo luminescence, NFATc1 peptide; AID 504441
SR-BI DiI inh = blocks mouse SR-BI lipid uptake from DiI-HDL. AID 488896. inhibition, % at 12.5 µM. ldlA[mSR-BI] CHO cells, DiI-HDL uptake fluorescence, 3 h. hit rate 0.96% among 320,000;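 active means mean replicate inhibition of at least 70% and a set share of replicates each scoring 70 or more; inconclusive means meets just one of the two criteria; inactive means fails both criteria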
NSD2 inh = blocks human histone methyltransferase NSD2; O96028; NSD2 peptide methylation, AlphaScreen, 120 min; inhibition, % at 12.5 µM; hit rate 0.54% among 310,000
dFosB act = enhances mouse delta FosB homodimer DNA binding; hit rate 0.99% among 340,000; purified delta FosB, TAMRA-CDK5 oligo fluorescence polarization; percent of positive-control signal above neutral wells; activation, % at 25 µM;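 active means mean activation above about 17%, with every replicate also reaching it, limit read from the data, passing the limit was not always enough; inconclusive means only one of the two conditions met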
CDK5 inh = inhibitors of human CDK5/p35 kinase; hit rate 0.01% among 330,000; Recombinant CDK5/p35, ADP-Glo luminescence, 60 min; inhibition, % at 10 µM; AID 488839;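 active means highest replicate inhibition of at least 50% and at least 75% of replicates reaching 50%; inconclusive means only one of the two criteria met; inactive means both criteria failed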
Target sequence (Q00535 whole entry, looked up): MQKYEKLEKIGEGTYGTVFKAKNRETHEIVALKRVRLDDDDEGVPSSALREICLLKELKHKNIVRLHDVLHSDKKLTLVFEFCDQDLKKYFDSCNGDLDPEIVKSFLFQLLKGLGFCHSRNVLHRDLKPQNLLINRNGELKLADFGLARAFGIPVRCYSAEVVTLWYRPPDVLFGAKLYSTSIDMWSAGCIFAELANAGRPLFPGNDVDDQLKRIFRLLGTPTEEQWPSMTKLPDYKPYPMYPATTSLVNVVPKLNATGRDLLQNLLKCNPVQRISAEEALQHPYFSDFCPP
Target sequence (Q15078 whole entry, looked up): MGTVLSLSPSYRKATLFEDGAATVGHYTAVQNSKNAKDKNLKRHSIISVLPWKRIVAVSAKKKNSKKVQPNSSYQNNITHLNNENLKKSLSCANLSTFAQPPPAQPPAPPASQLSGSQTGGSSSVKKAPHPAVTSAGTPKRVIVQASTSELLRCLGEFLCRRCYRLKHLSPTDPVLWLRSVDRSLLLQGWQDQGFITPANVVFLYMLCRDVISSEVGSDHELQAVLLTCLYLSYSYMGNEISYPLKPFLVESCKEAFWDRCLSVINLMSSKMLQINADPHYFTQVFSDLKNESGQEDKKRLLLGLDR
SR-BI DiI-HDL act = activators of SR-BI mediated HDL lipid uptake. CHO ldlA[mSR-BI] cells, DiI-HDL uptake fluorescence, 3 h; 100 = double the neutral-control signal. activation, % at 12.5 µM. hit rate 0.096% among 320,000. AID 504775;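 active means mean replicate activation of at least 60% and every replicate at or above 60%; inconclusive means mean or all-replicate condition met, but not both; inactive means mean below 60% and not all replicates reaching 60%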
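Assay system: LDL receptor-deficient CHO ldlA cells overexpressing murine SR-BI / Medium: BSA-supplemented, HEPES-buffered Ham's F12, pH 7.4 / Probe or stimulus: DiI-labelled HDL at 10 µg/mL final / Timing: compound with DiI-HDL co-incubation, 3 h at 37 °C / Technique: bottom-read cell fluorescence after medium removal, ex 550/em 595 nm / Measure: HDL uptake via cellular fluorescence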
Hits are given with their value; 0 = inactive; ? = inconclusive; - = no result shown. An excerpt weighted towards active compounds, which were near 2.5% of everything screened. Unless noted, no stated cut-off is given here; in the data, active means inhibition above about 50%; inactive means the rest.

SMILES	Dyrk1A ADPGlo	SR-BI DiI inh	NSD2 inh	dFosB act	CDK5 inh	SR-BI DiI-HDL act
COc1ccc(NC(=O)c2sc3nc(N4CCCC4)c4c(c3c2N)CC(C)(C)OC4)cc1	-	73	0	0	-	0
Cc1cccc(-c2ccc(NC(=O)C3CCN(CC4CC4)CC3)cc2)c1	0	0	0	0	0	0
Cc1cc(C)cc(NC(=O)c2cc3c(=O)n4ccccc4nc3s2)c1	0	78	0	0	0	0
COc1ccccc1NC(=O)CS(=O)(=O)c1cn(CC(=O)N(C(C)C)C(C)C)c2ccccc12	0	0	0	0	0	0
CC(C)COc1cccc(-c2cc(C(=O)N/N=C/c3ccncc3)c3ccccc3n2)c1	-	79	0	0	0	0
Nc1ccc(Br)c2cccnc12	0	0	99	0	0	0
O=C1Nc2ccc(Br)cc2/C1=C/C(=O)c1ccc2c(c1)OCO2	0	75	0	0	0	0
Cc1cccc(NC(=O)C2CCCN(S(=O)(=O)c3ccc4[nH]c(=O)ccc4c3)C2)c1 (centres undefined)	0	0	-	45	0	0
Cc1cc(/C=N/NC(=O)c2cccc(F)c2)c(C)n1-c1ccccc1	0	73	0	0	0	0
CCOC(=O)COc1ccc2c(c1)c(C(C)=O)c(C)n2-c1ccccc1	0	0	0	0	0	0
COc1cc(/C=N/n2c(C)nc3ccccc3c2=O)ccc1O	0	0	0	0	0	507
Cc1cccc(-c2cc3nc(-c4ccccc4)cc(N4CCC5(CC4)OCCO5)n3n2)c1	0	83	0	0	0	0
Cn1cnnc1SCC(=O)NCCc1ccc(Cl)cc1Cl	0	0	0	0	0	0
CCCOc1cc2c(C#N)c(N3CCCC3)nc(N)c2c(N)n1	0	0	-	0	0	0
O=C(Nc1ccc(Cl)cc1)N[C@@H]1c2c(ccc3ccccc23)OC[C@@H]1CO	0	82	0	0	0	0
Cc1cccnc1NC(=O)C1CCCN1S(=O)(=O)c1ccc(Cl)cc1 (centres undefined)	0	0	0	0	0	0
O=C(c1oc2ccccc2c1N1CCCCC1)N1CCCCC1	0	78	-	0	0	0
Cc1cc(-c2n[nH]c(=S)n2N=Cc2ccc(OCc3ccccc3)cc2)n[nH]1	-	-	0	-	-	-
COc1ccc(NC(=S)N2CCN(C(=O)C3CCCO3)CC2)cc1 (centres undefined)	0	0	0	0	0	0
COc1cc(/C=C(\C#N)c2nc3ccccc3[nH]2)ccc1Oc1ccc([N+](=O)[O-])cn1	0	74	0	0	0	0
O=[N+]([O-])c1ccccc1N/N=C\c1ccccc1Cl	0	0	0	0	0	0
N#CCCN(C(=O)COC(=O)CCc1ccccc1)c1ccccc1	0	0	0	0	0	0
CCC(C)C(=O)Nc1nc(C)c(-c2csc(Nc3ccccc3OC)n2)s1 (centres undefined)	0	77.9	-	0	0	0
Cn1c(/C=C(\C#N)C(N)=S)ccc1-c1ccc(Br)cc1	0	74	0	0	0	0
O=C(CNC(=O)c1ccc(S(=O)(=O)N2CCCC2)cc1)N/N=C/c1ccc(Cl)cc1	0	72	0	0	0	0
SMILES	Dyrk1A ADPGlo	SR-BI DiI inh	NSD2 inh	dFosB act	CDK5 inh	SR-BI DiI-HDL act
CC(OC(=O)c1ccc(NC(=O)CC#N)cc1)C(=O)NCCC1=CCCCC1 (centres undefined)	0	0	0	0	0	0
Cc1cccc(N=C2NC(=O)S/C2=C\c2ccco2)c1	0	0	0	0	0	0
CCOc1ccc(NC(=O)Cn2cc(C(C)=O)c3ccccc32)cc1	0	0	0	0	0	0
O=C(N/N=C\c1ccc(Sc2ccccn2)o1)c1cccc(Br)c1	0	0	0	0	0	0
O=S(=O)(c1ccc(F)cc1)N1CCN(S(=O)(=O)c2cccs2)CC1	0	0	0	0	0	0
CCC(=O)N(CC)c1nc(-c2ccc(OC)cc2)cs1	0	87.1	0	0	0	0
COc1cccc(-c2nnc(SCC(=O)Nc3ccc(OCc4ccccc4)cc3)n2Cc2ccco2)c1	-	-	0	-	-	-
COc1ccc(NC(=O)c2cc(-c3ccccc3)nc3c2c(C)nn3-c2ccccc2)c(OC)c1	0	87.6	0	0	0	0
COc1ccc(C(=O)Nc2nc3ccc(S(C)(=O)=O)cc3s2)cc1OC	0	78	0	0	0	0
Oc1oc(-c2ccccc2)nc1/C=N/c1ccccn1	0	0	0	0	0	0
Cc1ccc(-n2c(C)cc(/C=N/NC(=O)c3ccncc3)c2C)cc1	0	0	0	0	0	0
CC1(C)CN(c2ccc(CC#N)cc2)C1=O	0	0	0	0	0	0
CN(C)c1ccc(C2N3CC4(C)CN2CC(C)(C3)C4O)cc1 (centres undefined)	0	0	-	0	0	0
COc1ccc(-c2csc(NC(=O)CSc3nnc(Nc4ccccc4C)s3)n2)cc1	0	0	0	0	0	0
CC1=NN(c2ccccc2)C(=O)/C1=C/C=C/c1ccccc1	0	0	0	0	0	0
O=C(c1ccc(F)cc1)c1cc2ccc(O)cc2oc1=O	0	0	0	0	0	0
O=C(CCCC(=O)NN=Cc1ccc(Cl)cc1Cl)NN=Cc1ccc(Cl)cc1Cl	0	96	0	0	0	0
CCCCOc1ccc(CNC(=S)N/N=C/c2ccc(OC)c(OC)c2)cc1	0	0	0	0	0	0
Cc1c(C(=O)c2ccc(N(C)C)cc2)c2ccccn2c1CCC#N	0	73	0	0	0	0
O=C(N/N=C/c1ccncc1)c1cccc(NC(=O)c2ccccc2Cl)c1	0	0	0	0	0	0
COc1cc(OC)c(NC2=CC(=O)C(=O)c3ccccc32)cc1Cl	0	102	0	0	0	0
CCN1C(=O)/C(=c2\o/c(=C3\C=Cc4ccccc4N3CC)c(=O)n2CC)SC1=S	0	0	0	0	0	0
COc1ccc(C(=O)Nc2ccc(N3CCOCC3)cc2)cc1S(=O)(=O)N1CCCC1	0	0	0	0	0	0
CSc1ccc(CN(C)C(=O)CNC(=O)c2sc3ccccc3c2Cl)cc1	0	0	0	0	0	0
COc1ccc(CN2CCC(CNC(=O)NC3CCCC3)CC2)cc1	-	-	0	-	-	-
O=C(NN=Cc1ccccc1OC(F)F)c1cccc(S(=O)(=O)N2CCCC2)c1	0	71.9	0	0	0	0
CC(=O)Oc1ccc(-c2ccc(C(=O)Nc3cccc(S(=O)(=O)N4CCOCC4)c3)cc2)cc1	0	81	0	0	0	0
